Assay results from ChEMBL document CHEMBL5252634, “Design, synthesis and in vitro cytotoxicity evaluation of indolo-pyrazoles grafted with thiazolidinone as tubulin polymerization inhibitors” (RSC Med Chem, 2023).
One block for each compound: values may come before it. The source made the active and inactive calls. The calls are words filed in the database; no cut-off is given here.

Legend:
SK-MEL-28 [1] = experiment: Induction of apoptosis in human SK-MEL-28 cells assessed as cellular shrinkage at 1.73 to 6.92 uM after 48 hrs by phase contrast microscopic analysis; format: functional, cell-based; conditions: dose 1.73-6.92 µM
Method in brief: (§1)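 SK-MEL-28 cells plated at 1×10^6 cells/mL, allowed to adhere overnight, then exposed to several concentrations for 48 h. Bright-field imaging at 20X to score cell shrinkage, deformation and viable cell number.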

SK-MEL-28 [2] = experiment: Induction of apoptosis in human SK-MEL-28 cells assessed as horseshoe-shaped nucleus at 1.73 to 6.92 uM incubated for 48 hrs by DAPI staining based fluorescence microscopy; format: functional, cell-based; conditions: dose 1.73-6.92 µM
Method in brief: (§2)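 SK-MEL-28 exposed 48 h, then PBS-washed, fixed in 4% paraformaldehyde, permeabilized with 0.1% Triton X for 15 min and stained with 10 µg/mL DAPI. Nuclei viewed by fluorescence (ex 359/em 461 nm), 20X, with untreated controls.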

SK-MEL-28 [3] = experiment: Induction of cell cycle arrest in human SK-MEL-28 cells assessed as accumulation of cells at S phase at 1.73 uM incubated for 48 hrs by flow cytometry (reference value: 6.34%); format: functional
SK-MEL-28 [4] = experiment: Induction of cell cycle arrest in human SK-MEL-28 cells assessed as accumulation of cells at G0/G1 phase at 6.92 uM incubated for 48 hrs by flow cytometry (reference value: 79.59%); format: functional
SK-MEL-28 [5] = experiment: Induction of apoptosis in human SK-MEL-28 cells assessed as nucleus fragmentation at 1.73 to 6.92 uM incubated for 48 hrs by DAPI staining based fluorescence microscopy; format: functional, cell-based; conditions: dose 1.73-6.92 µM; method in brief: as §2
SK-MEL-28 [6] = experiment: Cytotoxicity against human SK-MEL-28 cells assessed as reduction in cell viability measured after 48 hrs by MTT assay; format: functional, cell-based; conditions: SK-MEL-28, 48 h
Method in brief: (§3)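 Cells kept in medium with 10% FBS and 1% antibiotic–antimycotic at 37 °C, 5% CO2. Seeded at 3000–4000 cells/well, grown overnight, then given fresh medium with a range of concentrations (diluted from 10 mM DMSO stocks) for 48 h. MTT (0.5 mg/mL) added for 3–4 h at 37 °C. Formazan dissolved in DMSO and absorbance read at 570 nm.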

B16-F10 = experiment: Cytotoxicity against mouse B16-F10 cells assessed as reduction in cell viability measured after 48 hrs by MTT assay; format: functional, cell-based; conditions: B16-F10, 48 h; method in brief: as §3
SK-MEL-28 [7] = experiment: Induction of apoptosis in human SK-MEL-28 cells assessed as budding nucleus at 1.73 to 6.92 uM incubated for 48 hrs by DAPI staining based fluorescence microscopy; format: functional, cell-based; conditions: dose 1.73-6.92 µM; method in brief: as §2
SK-MEL-28 [8] = experiment: Induction of apoptosis in human SK-MEL-28 cells assessed as cell membrane disruption at 1.73 to 6.92 uM incubated for 48 hrs by AO/EB staining based fluorescence microscopy; format: functional; conditions: dose 1.73-6.92 µM
Method in brief: (§4)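 SK-MEL-28 plated at 1×10^6 cells/mL and treated at several concentrations for 48 h. Acridine orange and ethidium bromide added at 10 µg/ml, and cells imaged at once by fluorescence microscopy (ex 488/em 550 nm), 20X.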

SK-MEL-28 [9] = experiment: Induction of apoptosis in human SK-MEL-28 cells assessed as nuclear condensation at 1.73 to 6.92 uM incubated for 48 hrs by DAPI staining based fluorescence microscopy; format: functional, cell-based; conditions: dose 1.73-6.92 µM; method in brief: as §2
Tubulin [10] = experiment: Inhibition of tubulin polymerization (unknown origin) at 1.73 to 6.92 uM measured after 1 hr; format: protein-complex assay, Homo sapiens
Method in brief: (§5)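 Fluorescence-based tubulin polymerization kit: tubulin, GTP and tubulin glycerol buffer mixed and added to compound (from 10x stocks), enhancer and inhibitor reference standards, and blanks in a plate prewarmed to 37 °C. Read kinetically for 1 h at ex 360/em 450 nm.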

SK-MEL-28 [11] = experiment: Induction of apoptosis in human SK-MEL-28 cells assessed as reduction in live cells at 1.73 to 6.92 uM after 48 hrs by phase contrast microscopic analysis; format: functional, cell-based; conditions: dose 1.73-6.92 µM; method in brief: as §1
A549 = experiment: Cytotoxicity against human A549 cells assessed as reduction in cell viability measured after 48 hrs by MTT assay; format: functional, cell-based; conditions: A549, 48 h; method in brief: as §3
SK-MEL-28 [12] = experiment: Induction of apoptosis in human SK-MEL-28 cells assessed as increase in ROS level incubated for 48 hrs by DCFDA staining based fluorescence microscopic assay; format: functional, cell-based; conditions: dose 1.73-6.92 µM
Method in brief: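 SK-MEL-28 seeded at 1×10^6 cells/well and treated at several concentrations for 48 h at 37 °C. DCFDA (10 µM) loaded for 30 min at 37 °C, excess washed off with PBS, and green DCF fluorescence imaged (ex 498/em 530 nm), 20X.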

SK-MEL-28 [13] = experiment: Induction of apoptosis in human SK-MEL-28 cells assessed as early apoptotic cells measured after 48 hrs by annexin-V-FITC/PI double staining based flow cytometric analysis; format: functional, cell-based; conditions: dose 1.73-6.92 µM
Method in brief: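 1×10^6 SK-MEL-28 cells treated at various concentrations for 48 h. Cells trypsinized with supernatant retained and washed twice in ice-cold PBS. Stained with annexin V-FITC and PI in binding buffer for 15 min at room temperature in the dark, kept on ice, and analysed by flow cytometry.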

[14] = Selectivity index, ratio of IC50 for cytotoxicity against human BEAS-2B cells to IC50 for cytotoxicity against human HCT-116 cells; format: functional
[15] = Selectivity index, ratio of IC50 for cytotoxicity against human BEAS-2B cells to IC50 for cytotoxicity against human A549 cells; format: functional
SK-MEL-28 [16] = experiment: Induction of apoptosis in human SK-MEL-28 cells assessed as blebbing nucleus at 1.73 to 6.92 uM incubated for 48 hrs by DAPI staining based fluorescence microscopy; format: functional, cell-based; conditions: dose 1.73-6.92 µM; method in brief: as §2
SK-MEL-28 [17] = experiment: Induction of cell cycle arrest in human SK-MEL-28 cells assessed as accumulation of cells at G2/M phase at 3.46 uM incubated for 48 hrs by flow cytometry (reference value: 13.14%); format: functional
[18] = Cytotoxicity against human BEAS-2B cells assessed as reduction in cell viability measured after 48 hrs by MTT assay; format: toxicity, cell-based; method in brief: as §3
HCT-116 = experiment: Cytotoxicity against human HCT-116 cells assessed as reduction in cell viability measured after 48 hrs by MTT assay; format: functional, cell-based; conditions: HCT-116, 48 h; method in brief: as §3
SK-MEL-28 [19] = experiment: Induction of apoptosis in human SK-MEL-28 cells assessed as change in cell shape at 1.73 to 6.92 uM after 48 hrs by phase contrast microscopic analysis; format: functional, cell-based; conditions: dose 1.73-6.92 µM; method in brief: as §1
SK-MEL-28 [20] = experiment: Induction of cell cycle arrest in human SK-MEL-28 cells assessed as accumulation of cells at S phase at 3.46 uM incubated for 48 hrs by flow cytometry (reference value: 6.34%); format: functional
SK-MEL-28 [21] = experiment: Induction of cell cycle arrest in human SK-MEL-28 cells assessed as accumulation of cells at G2/M phase at 6.92 uM incubated for 48 hrs by flow cytometry (reference value: 13.14%); format: functional
SK-MEL-28 [22] = experiment: Induction of apoptosis in human SK-MEL-28 cells assessed as increase in red fluorescence at 1.73 to 6.92 uM incubated for 48 hrs by AO/EB staining based fluorescence microscopy; format: functional, cell-based; conditions: dose 1.73-6.92 µM; method in brief: as §4
SK-MEL-28 [23] = experiment: Induction of apoptosis in human SK-MEL-28 cells assessed as apoptotic body formation at 1.73 to 6.92 uM incubated for 48 hrs by AO/EB staining based fluorescence microscopy; format: functional, cell-based; conditions: dose 1.73-6.92 µM; method in brief: as §4
SK-MEL-28 [24] = experiment: Induction of cell cycle arrest in human SK-MEL-28 cells assessed as accumulation of cells at S phase at 6.92 uM incubated for 48 hrs by flow cytometry (reference value: 6.34%); format: functional
SK-MEL-28 [25] = experiment: Induction of cell cycle arrest in human SK-MEL-28 cells assessed as accumulation of cells at G0/G1 phase at 3.46 uM incubated for 48 hrs by flow cytometry (reference value: 79.59%); format: functional
SK-MEL-28 [26] = experiment: Induction of cell cycle arrest in human SK-MEL-28 cells assessed as accumulation of cells at G2/M phase at 1.73 uM incubated for 48 hrs by flow cytometry (reference value: 13.14%); format: functional
[27] = Selectivity index, ratio of IC50 for cytotoxicity against human BEAS-2B cells to IC50 for cytotoxicity against human SK-MEL-28 cells; format: functional
SK-MEL-28 [28] = experiment: Potency index, ratio of sunitinib IC50 to test compound IC50 for cytotoxicity against human SK-MEL-28 cells assessed as reduction in cell viability measured after 48 hrs by MTT assay; format: functional
SK-MEL-28 [29] = experiment: Induction of apoptosis in human SK-MEL-28 cells assessed as morphological changes measured after 48 hrs by AO/EB staining based microscopic analysis; format: functional, cell-based; conditions: dose 1.73-6.92 µM; method in brief: as §4
SK-MEL-28 [30] = experiment: Induction of cell cycle arrest in human SK-MEL-28 cells assessed as accumulation of cells at G0/G1 phase at 1.73 uM incubated for 48 hrs by flow cytometry (reference value: 79.59%); format: functional
[31] = Selectivity index, ratio of IC50 for cytotoxicity against human BEAS-2B cells to IC50 for cytotoxicity against mouse B16-F10 cells; format: functional
Tubulin (Homo sapiens) = Tubulin (Homo sapiens) (UniProt P68371+Q9H4B7+P0DPH7+P68366+Q13509+Q71U36+P04350+Q3ZCM7+P07437+P68363+Q9BQE3+Q6PEY2+Q13885+Q9BVA1+Q9BUF5); experiment: Inhibition of tubulin polymerization (unknown origin) at 1.73 to 6.92 uM measured after 1 hr relative to control; format: protein-complex assay; conditions: dose 1.73-6.92 µM; method in brief: as §5
HCT-15 [32] = experiment: Cytotoxicity against human HCT-15 cells assessed as reduction in cell viability; format: functional, cell-based
HCT-15 [33] = experiment: Cytotoxicity against human HCT-15 cells assessed as reduction in cell viability incubated for 4 hrs by MTT assay; format: functional, cell-based; conditions: HCT-15, 4 h
SK-OV-3 = experiment: Cytotoxicity against multidrug resistance human SK-OV-3 cells assessed as cell growth inhibition; format: functional, cell-based
PC-3 = experiment: Cytotoxicity against multidrug resistance human PC-3 cells assessed as cell growth inhibition; format: functional, cell-based
[34] = Cytotoxicity against multidrug resistance human U87 cells assessed as cell growth inhibition; format: functional, cell-based, U-87MG ATCC; conditions: U-87 MG
HeLa = experiment: Cytotoxicity against human HeLa cells assessed as reduction in cell viability; format: functional, cell-based
Tubulin [35] = experiment: Inhibition of tubulin polymerization (unknown origin); format: cell-based, Homo sapiens

IC50 (Tubulin [10]): < 1730 nM
inhibition (Tubulin (Homo sapiens)): 60%
SMILES: O=C1CS/C(=N\c2cc(-c3c[nH]c4ccccc34)nn2-c2cccc(Cl)c2)N1
Activity (SK-MEL-28 [1]): Active
Activity (SK-MEL-28 [2]): Active
Activity (SK-MEL-28 [3]): 6.73%
Activity (SK-MEL-28 [4]): 77.01%
Activity (SK-MEL-28 [5]): Active
IC50 (SK-MEL-28 [6]): 3460 nM
IC50 (B16-F10): 10800 nM
Activity (SK-MEL-28 [7]): Active
Activity (SK-MEL-28 [8]): Active
Activity (SK-MEL-28 [9]): Active
Activity (SK-MEL-28 [11]): Active
IC50 (A549): 11500 nM
Activity (SK-MEL-28 [12]): Dose-Dependent Effect
Activity (SK-MEL-28 [13]): Dose-Dependent Effect
Ratio IC50 [14]: 1.76
Ratio IC50 [15]: 1.38
Activity (SK-MEL-28 [16]): Active
Activity (SK-MEL-28 [17]): 16.11%
IC50 at 48 h [18]: 15900 nM
IC50 (HCT-116): 9020 nM
Activity (SK-MEL-28 [19]): Active
Activity (SK-MEL-28 [20]): 6.73%
Activity (SK-MEL-28 [21]): 16.39%
Activity (SK-MEL-28 [22]): Active
Activity (SK-MEL-28 [23]): Active
Activity (SK-MEL-28 [24]): 5.7%
Activity (SK-MEL-28 [25]): 77.33%
Activity (SK-MEL-28 [26]): 14.31%
Ratio IC50 [27]: 4.59
Ratio IC50 (SK-MEL-28 [28]): 1.5
Activity (SK-MEL-28 [29]): Dose-Dependent Effect
Activity (SK-MEL-28 [30]): 77.35%
Ratio IC50 [31]: 1.47

SMILES: COc1ccc(CC/N=C2/NC(=O)/C(=C\c3c[nH]c4ccc(Br)cc34)S2)cc1
IC50 (HCT-15 [32]): 920 nM
IC50 (HCT-15 [33]): 920 nM

SMILES: O=C(Nc1ccncc1)C(=O)c1cn(Cc2ccc(Cl)cc2)c2ccccc12 [INDIBULIN]
IC50 (SK-OV-3): 36 nM
IC50 (PC-3): 64 nM
IC50 [34]: 77 nM

SMILES: COc1cc(NC(=O)/C=C/c2cc(-c3cc(OC)c(OC)c(OC)c3)n[nH]2)cc(OC)c1OC
IC50 (HeLa): 400 nM

IC50 (Tubulin [35]): 350 nM
SMILES: CCOc1ccc(-c2n[nH]cc2-c2cc(OC)c(OC)c(OC)c2)cc1
